Measurements taken from ChEMBL document CHEMBL1671627, “Increasing trends in antimicrobial resistance among clinically important anaerobes and Bacteroides fragilis isolates causing nosocomial infections: emerging resistance to carbapenems” (2008).
Converted amounts (≈) assume the structure as drawn.

What was measured:
Clostridium tertium [1] = experiment: Antibacterial activity against beta-lactamase producing Clostridium tertium assessed as resistant isolates by CLSI agar dilution method in presence of clavulanate; assay type: functional
Outline: (§1)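 207 nonduplicate anaerobic blood isolates from patients with bloodstream infections at NTUH, collected January–December 2006. MICs were determined by agar dilution following CLSI guidelines. Inocula were applied with a Steers replicator onto supplemented Brucella blood agar and incubated 48 h at 35°C in an anaerobic chamber. MIC was the lowest concentration inhibiting growth. B. fragilis ATCC 25285, B. thetaiotaomicron ATCC 29741 and E. lentum ATCC 43055 served as controls in each run.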

Parvimonas micra [2] = experiment: Antibacterial activity against beta-lactamase producing Micromonas micros assessed as resistant isolates by CLSI agar dilution method in presence of clavulanate; assay type: functional; outline: as §1
Fusobacterium varium [3] = experiment: Antibacterial activity against Fusobacterium varium assessed as resistant isolates by CLSI agar dilution method in presence of clavulanate; assay type: functional; outline: as §1
Bacteroides fragilis [4] = experiment: Antibacterial activity against Bacteroides fragilis by CLSI agar dilution method in presence of clavulanate; assay type: functional
Outline: (§2)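 Agar dilution per CLSI guidelines on nonduplicate anaerobic bloodstream isolates collected at NTUH, January to December 2006. Isolates were spotted by Steers replicator onto supplemented Brucella blood agar and incubated anaerobically for 48 h at 35°C. MIC was the lowest drug concentration that inhibited growth. B. fragilis ATCC 25285, B. thetaiotaomicron ATCC 29741 and E. lentum ATCC 43055 were run as QC in each run.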

Prevotella bivia [5] = experiment: Antibacterial activity against Prevotella bivia by CLSI agar dilution method in presence of clavulanate; assay type: functional; outline: as §2
Finegoldia magna = experiment: Antibacterial activity against beta-lactamase producing Finegoldia magna assessed as susceptible isolates by CLSI agar dilution method in presence of clavulanate; assay type: functional
Outline: (§3)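 CLSI agar dilution MICs for anaerobic blood isolates (nonduplicate) collected from bloodstream-infection patients at a Taiwanese tertiary hospital, January–December 2006. Isolates were spotted by Steers replicator onto supplemented Brucella blood agar and incubated anaerobically for 48 h at 35°C. MIC was the lowest drug concentration inhibiting growth. Each run included B. fragilis ATCC 25285, B. thetaiotaomicron ATCC 29741 and E. lentum ATCC 43055 as quality-control strains.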

Fusobacterium mortiferum [6] = experiment: Antibacterial activity against Fusobacterium mortiferum assessed as susceptible isolates by CLSI agar dilution method in presence of clavulanate; assay type: functional; outline: as §2
[7] = system: Prevotella melaninogenica; experiment: Antibacterial activity against Prevotella melaninogenica assessed as susceptible isolates by CLSI agar dilution method in presence of clavulanate; assay type: functional; outline: as §2
Bacteroides uniformis [8] = experiment: Antibacterial activity against beta-lactamase producing Bacteroides uniformis assessed as susceptible isolates by CLSI agar dilution method in presence of clavulanate; assay type: functional; outline: as §2
[9] = system: Peptostreptococcus anaerobius; experiment: Antibacterial activity against beta-lactamase producing Peptostreptococcus anaerobius by CLSI agar dilution method in presence of clavulanate; assay type: functional; outline: as §3
Clostridium septicum [10] = experiment: Antibacterial activity against beta-lactamase producing Clostridium septicum by CLSI agar dilution method in presence of clavulanate; assay type: functional; outline: as §3
Bacteroides uniformis [11] = experiment: Antibacterial activity against beta-lactamase producing Bacteroides uniformis assessed as resistant isolates by CLSI agar dilution method in presence of clavulanate; assay type: functional; outline: as §1
Fusobacterium nucleatum [12] = experiment: Antibacterial activity against Fusobacterium nucleatum assessed as resistant isolates by CLSI agar dilution method in presence of clavulanate; assay type: functional; outline: as §1
Clostridium septicum [13] = experiment: Antibacterial activity against beta-lactamase producing Clostridium septicum assessed as susceptible isolates by CLSI agar dilution method in presence of clavulanate; assay type: functional; outline: as §3
Clostridium perfringens = experiment: microbe, parasite or virus in culture; assay type: functional
Prevotella bivia [14] = experiment: Antibacterial activity against Prevotella bivia assessed as resistant isolates by CLSI agar dilution method in presence of Tazobactam; assay type: functional; outline: as §1
Fusobacterium mortiferum [15] = experiment: Antibacterial activity against Fusobacterium mortiferum assessed as susceptible isolates by CLSI agar dilution method; assay type: functional
[16] = system: Peptostreptococcus anaerobius; experiment: Antibacterial activity against beta-lactamase producing Peptostreptococcus anaerobius assessed as susceptible isolates by CLSI agar dilution method in presence of Tazobactam; assay type: functional; outline: as §3
[17] = system: Clostridium paraputrificum; experiment: Antibacterial activity against beta-lactamase producing Clostridium paraputrificum assessed as resistant isolates by CLSI agar dilution method; assay type: functional
Prevotella bivia [18] = experiment: Antibacterial activity against Prevotella bivia by CLSI agar dilution method; assay type: functional
Clostridium tertium [19] = experiment: Antibacterial activity against beta-lactamase producing Clostridium tertium assessed as susceptible isolates by CLSI agar dilution method; assay type: functional
Clostridium tertium [20] = experiment: Antibacterial activity against beta-lactamase producing Clostridium tertium by CLSI agar dilution method; assay type: functional
Prevotella buccae = experiment: Antibacterial activity against Prevotella buccae assessed as resistant isolates by CLSI agar dilution method; assay type: functional, Segatella buccae
[21] = system: Clostridium paraputrificum; experiment: Antibacterial activity against beta-lactamase producing Clostridium paraputrificum by CLSI agar dilution method; assay type: functional
[22] = system: Fusobacterium necrophorum; experiment: Antibacterial activity against Fusobacterium necrophorum assessed as resistant isolates by CLSI agar dilution method in presence of Tazobactam; assay type: functional; outline: as §1
Bacteroides fragilis [23] = experiment: Antibacterial activity against Bacteroides fragilis by CLSI agar dilution method in presence of Tazobactam; assay type: functional; outline: as §2
Bacteroides uniformis [24] = experiment: Antibacterial activity against beta-lactamase producing Bacteroides uniformis assessed as resistant isolates by CLSI agar dilution method; assay type: functional
Fusobacterium varium [25] = experiment: Antibacterial activity against Fusobacterium varium by CLSI agar dilution method; assay type: functional
Fusobacterium varium [26] = experiment: Antibacterial activity against Fusobacterium varium assessed as resistant isolates by CLSI agar dilution method in presence of Tazobactam; assay type: functional; outline: as §1
Clostridium tertium [27] = experiment: Antibacterial activity against beta-lactamase producing Clostridium tertium by CLSI agar dilution method in presence of Tazobactam; assay type: functional; outline: as §3
[28] = system: Peptoniphilus asaccharolyticus; experiment: Antibacterial activity against beta-lactamase producing Peptoniphilus asaccharolyticus assessed as susceptible isolates by CLSI agar dilution method in presence of Tazobactam; assay type: functional; outline: as §3
Bacteroides caccae [29] = experiment: Antibacterial activity against beta-lactamase producing Bacteroides caccae by CLSI agar dilution method in presence of Tazobactam; assay type: functional; outline: as §2
Parvimonas micra [30] = experiment: Antibacterial activity against beta-lactamase producing Micromonas micros assessed as resistant isolates by CLSI agar dilution method in presence of Tazobactam; assay type: functional; outline: as §1
Clostridium tertium [31] = experiment: Antibacterial activity against beta-lactamase producing Clostridium tertium assessed as susceptible isolates by CLSI agar dilution method in presence of Tazobactam; assay type: functional; outline: as §3
[32] = system: Bacteroides thetaiotaomicron; experiment: Antibacterial activity against beta-lactamase producing Bacteroides thetaiotaomicron assessed as resistant isolates by CLSI agar dilution method in presence of Tazobactam; assay type: functional; outline: as §1
Bacteroides caccae [33] = experiment: Antibacterial activity against beta-lactamase producing Bacteroides caccae assessed as resistant isolates by CLSI agar dilution method; assay type: functional
Phocaeicola vulgatus = experiment: Antibacterial activity against beta-lactamase producing Bacteroides vulgatus assessed as susceptible isolates by CLSI agar dilution method in presence of Tazobactam; assay type: functional; outline: as §3
[34] = system: Fusobacterium necrophorum; experiment: Antibacterial activity against Fusobacterium necrophorum assessed as susceptible isolates by CLSI agar dilution method; assay type: functional
Fusobacterium nucleatum [35] = experiment: Antibacterial activity against Fusobacterium nucleatum assessed as susceptible isolates by CLSI agar dilution method; assay type: functional

CC1(C)S[C@@H]2[C@H](NC(=O)[C@H](N)c3ccc(O)cc3)C(=O)N2[C@H]1C(=O)O [AMOXICILLIN]
Activity (Clostridium tertium [1]): 4% | Activity (Parvimonas micra [2]): 3% | Activity (Fusobacterium varium [3]): 7% | MIC50 (Bacteroides fragilis [4]): 4 µg/mL | MIC90 (Bacteroides fragilis [4]): 32 µg/mL | MIC50 (Prevotella bivia [5]): 4 µg/mL | MIC90 (Prevotella bivia [5]): 16 µg/mL | Activity (Finegoldia magna): 94% | Activity (Fusobacterium mortiferum [6]): 89% | Activity [7]: 81% | Activity (Bacteroides uniformis [8]): 53% | MIC50 [9]: 0.25 µg/mL | MIC90 [9]: 2 µg/mL | MIC50 (Clostridium septicum [10]): 0.5 µg/mL | MIC90 (Clostridium septicum [10]): 2 µg/mL | Activity (Bacteroides uniformis [11]): 30% | Activity (Fusobacterium nucleatum [12]): 7% | Activity (Clostridium septicum [13]): 96% | MIC50 (Clostridium perfringens): 0.5 µg/mL (≈ 1.37 µM) | MIC90 (Clostridium perfringens): 2 µg/mL (≈ 5.47 µM)

CCN1CCN(C(=O)N[C@@H](C(=O)N[C@@H]2C(=O)N3[C@@H]2SC(C)(C)[C@@H]3C(=O)O)c2ccccc2)C(=O)C1=O [PIPERACILLIN]
Activity (Prevotella bivia [14]): 0% | Activity (Fusobacterium mortiferum [15]): 90% | Activity [16]: 97% | Activity [17]: 0% | MIC50 (Prevotella bivia [18]): 16 µg/mL (≈ 30.9 µM) | MIC90 (Prevotella bivia [18]): 128 µg/mL (≈ 247 µM) | Activity (Clostridium tertium [19]): 100% | MIC50 (Clostridium tertium [20]): 0.25 µg/mL (≈ 0.483 µM) | MIC90 (Clostridium tertium [20]): 2 µg/mL (≈ 3.86 µM) | Activity (Prevotella buccae): 22% | MIC50 [21]: 0.25 µg/mL (≈ 0.483 µM) | MIC90 [21]: 2 µg/mL (≈ 3.86 µM) | Activity [22]: 0% | MIC50 (Bacteroides fragilis [23]): 1 µg/mL | MIC90 (Bacteroides fragilis [23]): 8 µg/mL | Activity (Bacteroides uniformis [24]): 65% | MIC50 (Fusobacterium varium [25]): 2 µg/mL (≈ 3.86 µM) | MIC90 (Fusobacterium varium [25]): 8 µg/mL (≈ 15.5 µM) | Activity (Fusobacterium varium [26]): 0% | MIC50 (Clostridium tertium [27]): 0.5 µg/mL | MIC90 (Clostridium tertium [27]): 2 µg/mL | Activity [28]: 97% | MIC50 (Bacteroides caccae [29]): 8 µg/mL | MIC90 (Bacteroides caccae [29]): 16 µg/mL | Activity (Parvimonas micra [30]): 0% | Activity (Clostridium tertium [31]): 100% | Activity [32]: 0% | Activity (Bacteroides caccae [33]): 65% | Activity (Phocaeicola vulgatus): 96% | Activity [34]: 90% | Activity (Fusobacterium nucleatum [35]): 90%
